Data published in ChEMBL document CHEMBL1926642, “Relevance of the C-5 position to schweinfurthin induced cytotoxicity” (2011).

Columns and labels:
Type in all cases: functional
CCRF-CEM = assay: Growth inhibition of human CCRF-CEM cells after 48 hrs by sulforhodamine B assay
HL-60(TB) = assay: Growth inhibition of human HL-60(TB) cells after 48 hrs by sulforhodamine B assay; conditions: HL-60, 48 h
In short: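 Run in the NCI 60 cell-line screen as the full 5-dose assay that follows initial single-dose testing; GI50 is read from the dose series.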

RPMI-8226 = assay: Growth inhibition of human RPMI8226 cells after 48 hrs by sulforhodamine B assay; conditions: RPMI-8226, 48 h
EKVX = assay: Growth inhibition of human EKVX cells after 48 hrs by sulforhodamine B assay
NCI-H23 = assay: Growth inhibition of human NCI-H23 cells after 48 hrs by sulforhodamine B assay; conditions: NCI-H23, 48 h
A549 = assay: Growth inhibition of human A549 cells after 48 hrs by sulforhodamine B assay; conditions: A549, 48 h
NCI-H522 = assay: Growth inhibition of human NCI-H522 cells after 48 hrs by sulforhodamine B assay; conditions: NCI-H522, 48 h
HCC 2998 = assay: Growth inhibition of human HCC2998 cells after 48 hrs by sulforhodamine B assay; conditions: HCC 2998, 48 h
HCT-116 = assay: Growth inhibition of human HCT116 cells after 48 hrs by sulforhodamine B assay; conditions: HCT-116, 48 h
SW-620 = assay: Growth inhibition of human SW620 cells after 48 hrs by sulforhodamine B assay; conditions: SW-620, 48 h
SF-268 = assay: Growth inhibition of human SF268 cells after 48 hrs by sulforhodamine B assay; conditions: SF-268, 48 h
SF-539 = assay: Growth inhibition of human SF539 cells after 48 hrs by sulforhodamine B assay; conditions: SF-539, 48 h
SNB-19 = assay: Growth inhibition of human SNB19 cells after 48 hrs by sulforhodamine B assay; conditions: SNB-19, 48 h
U-251 = assay: Growth inhibition of human U251 cells after 48 hrs by sulforhodamine B assay; conditions: U-251, 48 h
LOX IMVI = assay: Growth inhibition of human LOXIMVI cells after 48 hrs by sulforhodamine B assay
MDA-MB-435 = assay: Growth inhibition of human MDA-MB-435 cells after 48 hrs by sulforhodamine B assay; conditions: MDA-MB-435, 48 h
SK-MEL-2 = assay: Growth inhibition of human SK-MEL-2 cells after 48 hrs by sulforhodamine B assay; conditions: SK-MEL-2, 48 h
SK-MEL-28 = assay: Growth inhibition of human SK-MEL-28 cells after 48 hrs by sulforhodamine B assay; conditions: SK-MEL-28, 48 h
SK-MEL-5 = assay: Growth inhibition of human SK-MEL-5 cells after 48 hrs by sulforhodamine B assay; conditions: SK-MEL-5, 48 h
IGROV-1 = assay: Growth inhibition of human IGROV1 cells after 48 hrs by sulforhodamine B assay; conditions: IGROV-1, 48 h
OVCAR-3 = assay: Growth inhibition of human OVCAR3 cells after 48 hrs by sulforhodamine B assay; conditions: OVCAR-3, 48 h
OVCAR-4 = assay: Growth inhibition of human OVCAR4 cells after 48 hrs by sulforhodamine B assay; conditions: OVCAR-4, 48 h
OVCAR-5 = assay: Growth inhibition of human OVCAR5 cells after 48 hrs by sulforhodamine B assay; conditions: OVCAR-5, 48 h
OVCAR-8 = assay: Growth inhibition of human OVCAR8 cells after 48 hrs by sulforhodamine B assay; conditions: OVCAR-8, 48 h
SK-OV-3 = assay: Growth inhibition of human SKOV3 cells after 48 hrs by sulforhodamine B assay; conditions: SK-OV-3, 48 h
A498 = assay: Growth inhibition of human A498 cells after 48 hrs by sulforhodamine B assay; conditions: A498, 48 h
CAKI-1 = assay: Growth inhibition of human Caki1 cells after 48 hrs by sulforhodamine B assay; conditions: CAKI-1, 48 h
RXF 393 = assay: Growth inhibition of human RXF393 cells after 48 hrs by sulforhodamine B assay; conditions: RXF 393, 48 h
MDA-MB-231 = assay: Growth inhibition of human MDA-MB-231/ATCC cells after 48 hrs by sulforhodamine B assay; conditions: MDA-MB-231, 48 h
[1] = Growth inhibition of human Hs 578T cells after 48 hrs by sulforhodamine B assay
BT-549 = assay: Growth inhibition of human BT549 cells after 48 hrs by sulforhodamine B assay; conditions: BT-549, 48 h
[2] = read-out: pLC50 (the source's name) (converted)

## COc1cc(/C=C/c2ccc3c(c2)C[C@@H]2C(C)(C)[C@H](O)CC[C@@]2(C)O3)cc(O)c1C/C=C(\C)CCC=C(C)C
CCRF-CEM
  GI50: 8.32 µM
  LC50: > 100 µM
CCRF-CEM; read-out: pTGI (converted)
  TGI: > 100 µM
HL-60(TB)
  GI50: 13.8 µM
HL-60(TB); [2]
  CC50: > 100 µM
HL-60(TB); read-out: pTGI (converted)
  TGI: 57.5 µM
RPMI-8226
  GI50: 3.09 µM
  LC50: > 100 µM
RPMI-8226; read-out: pTGI (converted)
  TGI: 14.5 µM
EKVX
  GI50: 14.5 µM
  LC50 (50% lethal concentration): > 100 µM
EKVX; read-out: pTGI (converted)
  TGI: 57.5 µM
NCI-H23
  GI50: 15.1 µM
  LC50: 60.3 µM
NCI-H23; read-out: pTGI (converted)
  TGI: 30.2 µM
A549
  LC50: > 100 µM
A549; read-out: GI50
  GI50: 13.2 µM
A549; read-out: pGI50 (converted)
  GI50: 13.2 µM
A549; read-out: pTGI (converted)
  TGI: 39.8 µM
NCI-H522
  GI50: 17.8 µM
  LC50: 66.1 µM
NCI-H522; read-out: pTGI (converted)
  TGI: 33.9 µM
HCC 2998
  GI50: 15.8 µM
  LC50: 85.1 µM
HCC 2998; read-out: pTGI (converted)
  TGI: 37.2 µM
HCT-116
  GI50: 7.76 µM
  LC50: 45.7 µM
HCT-116; read-out: pTGI (converted)
  TGI: 20.4 µM
SW-620
  GI50: 11.7 µM
  LC50: 53.7 µM
SW-620; read-out: pTGI (converted)
  TGI: 25.1 µM
SF-268
  GI50: 14.8 µM
  LC50: 81.3 µM
SF-268; read-out: pTGI (converted)
  TGI: 34.7 µM
SF-539
  GI50: 4.17 µM
  LC50: 57.5 µM
SF-539; read-out: pTGI (converted)
  TGI: 17.4 µM
SNB-19
  GI50: 15.5 µM
  LC50: 91.2 µM
SNB-19; read-out: pTGI (converted)
  TGI: 37.2 µM
U-251
  GI50: 5.62 µM
  LC50: 63.1 µM
U-251; read-out: pTGI (converted)
  TGI: 22.4 µM
LOX IMVI
  GI50: 3.31 µM
  LC50: 37.2 µM
LOX IMVI; read-out: pTGI (converted)
  TGI: 11.5 µM
MDA-MB-435
  GI50: 17.4 µM
  LC50: 81.3 µM
MDA-MB-435; read-out: pTGI (converted)
  TGI: 38 µM
SK-MEL-2
  GI50: 15.8 µM
  LC50: 81.3 µM
SK-MEL-2; read-out: pTGI (converted)
  TGI: 35.5 µM
SK-MEL-28
  GI50: 16.2 µM
SK-MEL-28; [2]
  CC50: 69.2 µM
SK-MEL-28; read-out: pTGI (converted)
  TGI: 33.1 µM
SK-MEL-5
  GI50: 8.71 µM
  LC50: 49 µM
SK-MEL-5; read-out: pTGI (converted)
  TGI: 21.4 µM
IGROV-1
  GI50: 14.5 µM
  LC50: 70.8 µM
IGROV-1; read-out: pTGI (converted)
  TGI: 31.6 µM
OVCAR-3
  GI50: 17.4 µM
  LC50: 66.1 µM
OVCAR-3; read-out: pTGI (converted)
  TGI: 33.9 µM
OVCAR-4
  GI50: 20.9 µM
  LC50: > 100 µM
OVCAR-4; read-out: pTGI (converted)
  TGI: 83.2 µM
OVCAR-5
  GI50: 27.5 µM
  LC50: > 100 µM
OVCAR-5; read-out: pTGI (converted)
  TGI: 79.4 µM
OVCAR-8
  GI50: 25.1 µM
  LC50: > 100 µM
OVCAR-8; read-out: pTGI (converted)
  TGI: 74.1 µM
SK-OV-3
  GI50: 22.9 µM
  LC50: > 100 µM
SK-OV-3; read-out: pTGI (converted)
  TGI: > 100 µM
A498
  GI50: 46.8 µM
  LC50: > 100 µM
A498; read-out: pTGI (converted)
  TGI: > 100 µM
CAKI-1
  GI50: 5.37 µM
  LC50: 67.6 µM
CAKI-1; read-out: pTGI (converted)
  TGI: 20 µM
RXF 393
  GI50: 1.29 µM
  LC50 (50% lethal concentration): 6.61 µM
RXF 393; read-out: pTGI (converted)
  TGI: 2.88 µM
MDA-MB-231
  GI50: 10 µM
MDA-MB-231; [2]
  CC50: 95.5 µM
MDA-MB-231; read-out: pTGI (converted)
  TGI: 30.9 µM
[1]
  GI50: 8.71 µM
[1]; [2]
  CC50: > 100 µM
[1]; read-out: pTGI (converted)
  TGI: 93.3 µM
BT-549
  GI50: 5.01 µM
  LC50: 49 µM
BT-549; read-out: pTGI (converted)
  TGI: 17.8 µM
